A short description of assay [1]: Binding affinity for rat alpha2 beta2/3 gamma2 GABA-A/BzR receptor. In outline:
(§1)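 Recombinant rat αxβ2/3γ2 GABAA/benzodiazepine receptors expressed in HEK293 cells. Affinity measured by radioligand binding and reported as Ki. Values are means ± SEM from three independent experiments, each run in triplicate.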

Assay [2] has as its system Rattus norvegicus. The experiment in a line: Duration of loss of the righting reflex induced by ethanol at a dose of 3 mg/Kg when given per oral; n=14. It is filed as functional, Mus musculus.
Assay [3] deals with Rattus norvegicus. The experiment in a line: Duration of loss of the righting reflex induced by ethanol at a dose of 1 mg/Kg when given per oral; n=12. It counts as functional, Mus musculus.
The subject of assay [4] is Rattus norvegicus. The experiment in a line: Duration of loss of the righting reflex induced by ethanol at a dose of 0.3 mg/Kg when given per oral; n=8. It is filed as functional, Mus musculus.
A short description of assay [5]: Binding affinity for rat alpha-5 beta2/3 gamma2 GABA-A/BzR receptor. Put shortly: as §1
Assay [6] has as its system Mus musculus. The experiment in a line: Percent of mice not entering into the dark compartment in 120 s in 24 hr retention test at 0 hr treatment at a dose of 10 mg/Kg when given peroral […] avoidance test; n=10.
Assay [7] relates to Mus musculus. The experiment in a line: Percent of mice not entering into the dark compartment in 120 s in 24 hr retention test at 0 hr treatment at a dose of 30 mg/Kg when given peroral […] avoidance test; n=10.
Assay [8] in a line: Binding affinity for rat alpha-1 beta2/3 gamma2 GABA A / BzR receptor. In outline: as §1
Assay [9] can be described thus: Binding affinity for rat alpha-3 beta2/3 gamma2 GABA-A/BzR receptor. Put shortly:
as §1

Assay [10] concerns Rattus norvegicus. The experiment in a line: Duration of loss of the righting reflex induced by ethanol at a dose of 30 mg/Kg when given per oral; n=8. It is filed as functional, Mus musculus.

Here are results for three compounds from ChEMBL document CHEMBL1141130, “A novel selective GABA(A) alpha1 receptor agonist displaying sedative and anxiolytic-like properties in rodents” (J Med Chem, 2005).

One may read the Ki as the dissociation constant of the complex between target and ligand, obtained from inhibition or displacement. `CN1C(=O)CN=C(c2ccccc2)c2cc(Cl)ccc21` [DIAZEPAM] had a Ki in assay [1] of 0.02 µM. The Time came to 149.5 min with Rattus norvegicus [2], 129.3 min in the assay with Rattus norvegicus [3] and 127.4 min in the assay with Rattus norvegicus [4].
For `Cc1ccc(-c2nc3ccc(C)cn3c2CC(=O)N(C)C)cc1` [ZOLPIDEM], the Ki in [5] is above 10 µM. Also, the “%” value with Mus musculus [6] was 50%; in the assay with Mus musculus [7], 70%.
`Cc1ccc(-c2nn3ccc(C)nc3c2CC(=O)N(C)C)cc1`: the Ki in [8] was 0.031 µM; in [1], above 10 µM; in assay [9], above 10 µM; in assay [5] it was above 10 µM. In the assay on Rattus norvegicus [10], this compound showed a Time of 104.9 min. The results for the “%” value in the assay with Mus musculus [6] and in the assay with Mus musculus [7] were 40% and 50%, respectively.
